Measurements taken from ChEMBL document CHEMBL1255483, “Intra- and extracellular activities of dicloxacillin against Staphylococcus aureus in vivo and in vitro” (Antimicrob Agents Chemother, 2010).
In brackets after ≈: the same amount, converted by molar mass. Activity calls are given as the source filed them. No cut-off for these calls is given here.

Experiments:
Staphylococcus aureus [1] = assay: Bactericidal activity against Staphylococcus aureus E19977 infected in human THP1 cells assessed as log reduction in bacterial count at 100 times MIC after 24 hrs by time-kill assay; format: functional, THP-1
Procedure, shortened: (§1)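 Intracellular model in THP-1 macrophages: opsonized S. aureus was added at 4 bacteria per macrophage for 45 min. Non-phagocytized bacteria were removed by washing and brief PBS incubation with gentamicin (50 mg/liter). Cells were then incubated up to 24 h with a wide range of extracellular dicloxacillin concentrations. Result is change in log₁₀ CFU per mg cell protein from time zero. n = 3.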

[2] = Ratio of fCmax in NMRI mouse at 300 mg/kg administered every 12 hrs to MIC for Staphylococcus aureus E19977; format: functional
Procedure, shortened: (§2)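 Free Cmax/MIC was modelled, not measured. Single-dose subcutaneous plasma curves from NMRI mice were projected to the multiple-dose regimens. Free fraction came from a square-root fit of unbound fraction versus total concentration. Binding was measured by ultrafiltration of mouse plasma spiked with 10–400 mg/liter and held 1 h at 37°C. MIC was for strain E19977.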

Staphylococcus aureus [3] = assay: Bactericidal activity against Staphylococcus aureus ATCC 25923 assessed as log reduction in bacterial count at MIC after 5 hrs by time-kill assay; format: functional
Procedure, shortened: (§3)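 Broth time-kill: MSSA at 10⁶ CFU/ml exposed to a wide range of dicloxacillin concentrations. CFU counted after 5 and 24 h and expressed as change in log₁₀ CFU/ml from time zero. Multiples refer to the MIC by CLSI microdilution at pH 7.4. n = 3.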

Mus musculus [4] = species on record: Mus musculus; assay: Protein binding in NMRI mouse at 400 mg/l by ultrafiltration; format: ADME, organism-based; conditions: in vivo
Procedure, shortened: (§4)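 Plasma binding was measured by ultrafiltration. EDTA blood from healthy mice, or from NMRI mice infected intraperitoneally for 6 h with E19977, was spiked with DCX at 10–400 mg/liter, with PBS controls. Samples were held 1 h at 37°C, then centrifuged through 30-kDa filters at 3,000 × g for 8 min at 37°C. Total and filtrate drug were measured by S. lutea bioassay.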

Staphylococcus aureus [5] = assay: Bactericidal activity against Staphylococcus aureus ATCC 25923 infected in human THP1 cells assessed as log reduction in bacterial count at 10 times MIC after 24 hrs by time-kill assay; format: functional, THP-1; procedure, shortened: as §1
Staphylococcus aureus [6] = assay: Bacteriostatic activity against Staphylococcus aureus E19977 after 24 hrs; format: functional
Procedure, shortened: (§5)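 Extracellular broth time- and concentration-kill test. The inoculum was ~10⁶ CFU/ml, exposed to a wide range of DCX concentrations, with CFU counted after 5 and 24 h. The read-out was Δlog CFU/ml versus time zero (mean ± SD, n = 3). A sigmoidal fit with slope 1 gave Emax and EC50. Cstatic was read by graphical interpolation as the concentration giving no change from the inoculum.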

[7] = Ratio of fAUC (24 hrs) in NMRI mouse at 400 mg/kg administered every 12 hrs to MIC for Staphylococcus aureus E19977; format: functional
Procedure, shortened: (§6)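 Modeled free AUC over 24 h divided by the MIC, not measured directly. Single subcutaneous DCX doses were given to NMRI mice, and plasma was assayed by S. lutea bioassay. Noncompartmental analysis used trapezoidal mean points plus a fitted monoexponential extrapolated to 24 h. Free fraction came from a square-root fit to plasma ultrafiltration binding (10–400 mg/liter spike, 1 h, 37°C). The MIC was measured by broth microdilution at pH 7.4.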

Staphylococcus aureus [8] = assay: Bacteriostatic activity against Staphylococcus aureus E19977 infected in human THP-1 cells at 10 times MIC after 5 hrs; format: functional, organism-based
Procedure, shortened: (§7)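 Human THP-1 macrophages were infected with opsonized S. aureus at 4 bacteria per macrophage for 45 min. Non-phagocytized bacteria were removed by washing and a brief incubation in PBS with gentamicin 50 mg/liter. Cells were then incubated up to 24 h with DCX over a wide range of extracellular concentrations. The read-out was Δlog CFU per mg cell protein versus time zero (n = 3), with sigmoidal fitting and Cstatic by interpolation.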

[9] = fT>MIC in Staphylococcus aureus E19977 infected NMRI mouse at 300 mg/kg administered every 12 hrs; format: functional
Procedure, shortened: (§8)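 Calculated percentage of 24 h at steady state that free plasma DCX exceeds the strain MIC (microdilution, pH 7.4). Concentrations were simulated from single subcutaneous dose plasma curves in NMRI mice (S. lutea bioassay), adjusted with a square-root model of concentration-dependent free fraction from ultrafiltration. The regimen was dosed subcutaneously in mice infected intraperitoneally with 10^7.4 CFU, and peritoneal CFU were read after 24 h of therapy.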

Mus musculus [10] = species on record: Mus musculus; assay: Protein binding in NMRI mouse at 90 mg/l by ultrafiltration; format: ADME, organism-based; conditions: in vivo; procedure, shortened: as §4
Staphylococcus aureus [11] = assay: Bactericidal activity against Staphylococcus aureus ATCC 25923 assessed as log reduction in bacterial count at 100 times MIC after 5 hrs by time-kill assay; format: functional; procedure, shortened: as §3
Staphylococcus aureus [12] = assay: Bacteriostatic activity against Staphylococcus aureus E19977 infected in human THP-1 cells at MIC after 5 hrs; format: functional, organism-based; procedure, shortened: as §7
[13] = fT>MIC in Staphylococcus aureus E19977 infected NMRI mouse at 120 mg/kg administered every 24 hrs; format: functional; procedure, shortened: as §8
[14] = Ratio of fCmax in NMRI mouse at 120 mg/kg administered every 6 hrs to MIC for Staphylococcus aureus E19977; format: functional; procedure, shortened: as §2
Staphylococcus aureus [15] = assay: Bacteriostatic activity against Staphylococcus aureus ATCC 25923 after 24 hrs; format: functional; procedure, shortened: as §5
[16] = Ratio of fAUC (24 hrs) in NMRI mouse at 120 mg/kg administered every 24 hrs to MIC for Staphylococcus aureus E19977; format: functional
Procedure, shortened: (§9)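 Free-drug AUC24/MIC was modelled for repeated subcutaneous regimens. Single-dose NMRI plasma concentration-time curves were combined with the best-fitting square-root expression for the concentration-dependent free fraction. The result was divided by the E19977 MIC.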

Staphylococcus aureus [17] = assay: Bactericidal activity against Staphylococcus aureus E19977 assessed as log reduction in bacterial count at 10 times MIC after 24 hrs by time-kill assay; format: functional; procedure, shortened: as §3
Staphylococcus aureus [18] = assay: Bacteriostatic activity against Staphylococcus aureus ATCC 25923 infected in human THP-1 cells at 100 times MIC after 5 hrs; format: functional, organism-based; procedure, shortened: as §7
[19] = Ratio of fAUC (24 hrs) in NMRI mouse at 76 mg/kg administered every 2 hrs to MIC for Staphylococcus aureus E19977; format: functional; procedure, shortened: as §6
[20] = Ratio of fCmax in NMRI mouse at 30 mg/kg administered every 2 hrs to MIC for Staphylococcus aureus E19977; format: functional; procedure, shortened: as §2
Mus musculus [21] = species on record: Mus musculus; assay: Protein binding in NMRI mouse infected with Staphylococcus aureus E19977 at 30 mg/l by ultrafiltration; format: ADME, organism-based; conditions: in vivo; procedure, shortened: as §4
[22] = Ratio of fCmax in NMRI mouse at 120 mg/kg administered every 24 hrs to MIC for Staphylococcus aureus E19977; format: functional; procedure, shortened: as §2
Staphylococcus aureus [23] = assay: Bactericidal activity against Staphylococcus aureus E19977 assessed as log reduction in bacterial count at 100 times MIC after 24 hrs by time-kill assay; format: functional; procedure, shortened: as §3
Staphylococcus aureus [24] = assay: Antimicrobial activity against Staphylococcus aureus ATCC 25923 infected in human THP-1 cells after 24 hrs; format: functional, organism-based; conditions: ATCC 25923, THP-1, 24 h; procedure, shortened: as §7
[25] = Ratio of fAUC (24 hrs) in NMRI mouse at 160 mg/kg administered every 3 hrs to MIC for Staphylococcus aureus E19977; format: functional; procedure, shortened: as §9
[26] = Ratio of fCmax in NMRI mouse at 400 mg/kg administered every 12 hrs to MIC for Staphylococcus aureus E19977; format: functional; procedure, shortened: as §2

Activity (Mus musculus [4]): 83.7%
fAUC/MIC [7]: 644.84 h
fT>MIC [9]: 35.28%
Activity (Mus musculus [10]): 88.7%
fT>MIC [13]: 9.44%
fAUC/MIC [16]: 43.95 h
fAUC/MIC [19]: 227.43 h
Activity (Mus musculus [21]): 91.9%
EC50 (Staphylococcus aureus [24]): 0.04 µg/mL (≈ 0.085 µM)
fAUC/MIC [25]: 556.4 h
Compound: Cc1onc(-c2c(Cl)cccc2Cl)c1C(=O)N[C@@H]1C(=O)N2[C@@H]1SC(C)(C)[C@@H]2C(=O)O [DICLOXACILLIN]
FC (Staphylococcus aureus [1]): <1
Ratio [2]: 196.76
FC (Staphylococcus aureus [3]): <1
FC (Staphylococcus aureus [5]): <1
Activity (Staphylococcus aureus [6]): 0.43 mg/L
Activity (Staphylococcus aureus [8]): Active
FC (Staphylococcus aureus [11]): <1
Activity (Staphylococcus aureus [12]): Active
Ratio [14]: 61.6
Activity (Staphylococcus aureus [15]): 0.07 mg/L
FC (Staphylococcus aureus [17]): 3
Activity (Staphylococcus aureus [18]): Active
Ratio [20]: 6.27
Ratio [22]: 61.6
FC (Staphylococcus aureus [23]): 3
Ratio [26]: 291.53
